Assay results published in ChEMBL document CHEMBL3085739, “Design, synthesis, and biological evaluation of 2-oxo-3,4-dihydropyrimido[4,5-d]pyrimidinyl derivatives as new irreversible epidermal growth factor receptor inhibitors with improved pharmacokinetic properties” (J Med Chem, 2013).
In brackets after ≈: the same amount, converted by molar mass.

Columns and labels:
[1] = Oral bioavailability in Sprague-Dawley rat at 25 mg/kg by LC/MS analysis; format: ADME, organism-based; conditions: in vivo
Outline: (§1)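 Male Sprague-Dawley rats (180−220 g), n = 4 per route, single iv dose 5 mg/kg or oral gavage 25 mg/kg. Vehicle was 2% DMSO, 4% EtOH, 4% castor oil, 90% H2O. Orbital sinus blood was taken from 2 min to 72 h into heparinized tubes. Plasma levels were measured by LC/MS with propranolol internal standard and analysed by pharmacokinetic modelling.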

[2] = Clearance in Sprague-Dawley rat at 25 mg/kg, po by LC/MS analysis; format: ADME, organism-based; parameters: dose 25 mg/kg, route oral; conditions: in vivo; outline: as §1
[3] = Clearance in Sprague-Dawley rat at 5 mg/kg, iv by LC/MS analysis; format: ADME, organism-based; parameters: dose 5 mg/kg, route intravenous; conditions: in vivo; outline: as §1
[4] = AUC (0 to infinity) in Sprague-Dawley rat at 25 mg/kg, po by LC/MS analysis; format: ADME, organism-based; parameters: dose 25 mg/kg, route oral, time infinity; conditions: plasma; outline: as §1
[5] = AUC (0 to infinity) in Sprague-Dawley rat at 5 mg/kg, iv by LC/MS analysis; format: ADME, organism-based; parameters: time infinity, dose 5 mg/kg, route intravenous; conditions: plasma; outline: as §1
[6] = Cmax in Sprague-Dawley rat at 25 mg/kg, po by LC/MS analysis; format: ADME, organism-based; parameters: dose 25 mg/kg, route oral; conditions: in vivo; outline: as §1
[7] = Cmax in Sprague-Dawley rat at 5 mg/kg, iv by LC/MS analysis; format: ADME, organism-based; parameters: dose 5 mg/kg, route intravenous; conditions: in vivo; outline: as §1
[8] = Thermodynamic aqueous solubility of the compound in PBS buffer at pH 6.8 after 24 hrs by HPLC analysis; format: physicochemical; conditions: for solubility thermodynamic at 24 h: PBS buffer, pH 6.8, read-out: Therm_solubility
Outline: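 Compound was shaken in aqueous buffer at pH 6.8 for 24 h at ambient temperature; dissolved concentration was measured by HPLC.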

NCI-H1975 = assay: Antiproliferative activity against human NCI-H1975 cells expressing EGFR L858R/T790M double mutant after 72 hrs by MTS assay; format: functional, cell-based; conditions: NCI-H1975, 72 h
[9] = target: Epidermal growth factor receptor (Homo sapiens, UniProt P00533, L858R/T790M); assay: Inhibition of EGFR L858R/T790M double mutant (unknown origin) after 1.5 hrs by FRET-based Z'-Lyte assay; format: protein assay
Sequence of Epidermal growth factor receptor (P00533 25-1210 T790M/L858R limits assumed): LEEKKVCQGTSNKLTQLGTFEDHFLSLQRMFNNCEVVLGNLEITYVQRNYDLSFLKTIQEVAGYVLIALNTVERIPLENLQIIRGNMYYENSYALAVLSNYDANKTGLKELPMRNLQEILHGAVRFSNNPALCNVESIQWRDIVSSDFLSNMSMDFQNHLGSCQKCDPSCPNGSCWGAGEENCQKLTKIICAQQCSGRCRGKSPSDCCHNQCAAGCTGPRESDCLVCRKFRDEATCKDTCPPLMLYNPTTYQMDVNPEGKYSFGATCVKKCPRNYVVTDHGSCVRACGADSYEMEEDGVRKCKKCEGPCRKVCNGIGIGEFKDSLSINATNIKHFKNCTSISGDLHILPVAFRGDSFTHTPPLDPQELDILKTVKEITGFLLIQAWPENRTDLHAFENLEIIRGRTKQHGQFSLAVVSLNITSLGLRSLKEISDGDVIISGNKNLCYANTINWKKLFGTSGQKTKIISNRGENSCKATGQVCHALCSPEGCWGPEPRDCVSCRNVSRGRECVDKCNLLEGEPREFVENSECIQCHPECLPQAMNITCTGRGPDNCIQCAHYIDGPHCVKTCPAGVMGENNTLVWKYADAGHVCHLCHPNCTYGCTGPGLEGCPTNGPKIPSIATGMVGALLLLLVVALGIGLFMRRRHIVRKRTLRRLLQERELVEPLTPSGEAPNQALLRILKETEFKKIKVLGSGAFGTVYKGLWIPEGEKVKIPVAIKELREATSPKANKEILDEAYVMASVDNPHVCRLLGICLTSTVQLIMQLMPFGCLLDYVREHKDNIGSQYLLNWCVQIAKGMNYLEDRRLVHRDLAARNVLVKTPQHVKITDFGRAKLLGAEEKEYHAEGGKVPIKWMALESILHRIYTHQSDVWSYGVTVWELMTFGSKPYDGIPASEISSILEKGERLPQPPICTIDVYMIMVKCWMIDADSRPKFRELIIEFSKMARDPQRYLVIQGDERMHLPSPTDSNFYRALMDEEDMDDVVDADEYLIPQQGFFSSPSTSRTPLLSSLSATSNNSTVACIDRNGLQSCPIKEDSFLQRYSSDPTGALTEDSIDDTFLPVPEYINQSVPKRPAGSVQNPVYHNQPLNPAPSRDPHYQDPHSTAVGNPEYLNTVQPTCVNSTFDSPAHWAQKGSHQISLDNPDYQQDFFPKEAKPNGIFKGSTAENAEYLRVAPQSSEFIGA

Compound	bioavailability [1] [%]	CL/F [2] [mL/min/kg]	clearance [3] [mL/min/kg]	AUC(0-inf) [4] [ng·h/mL]	AUC(0-inf) [5] [ng·h/mL]	Cmax [6] [ng/mL]	Cmax [7] [ng/mL]	solubility thermodynamic at 24 h [8] [µg/mL]	IC50 (NCI-H1975) [µM]	IC50 [9] [µM]	Therm solubility ([8]; buffer, pH 6.8, 24 h) [µg/mL]
C=CC(=O)N1CC[C@H](N2C(=O)N(c3ccccc3)Cc3cnc(Nc4ccccc4)nc32)C1	44	95	41.7	4520	2030	1670	6540	3.5 (≈ 7.95 µM)	1.68	0.235	
C=CC(=O)N1CCC[C@H](N2C(=O)N(Cc3ccccc3)Cc3cnc(Nc4ccc(N5CCN(C)CC5)cc4OC)nc32)C1								129 (≈ 216 µM)	1.56	0.204	
C=CC(=O)N1CC[C@H](N2C(=O)N(c3ccccc3)Cc3cnc(Nc4ccc(N5CCN(C)CC5)c(F)c4)nc32)C1	33	122	40	3480	2120	964	3260	691 (≈ 1240 µM)			
C=CC(=O)N1CC[C@H](N2C(=O)N(c3ccccc3)Cc3cnc(Nc4ccc(CCN5CCN(C)CC5)cc4)nc32)C1	40	382	153	1130	561	232	1410	4350 (≈ 7680 µM)	0.448	0.0413	
C=CC(=O)N1CC[C@H](N2C(=O)N(C(C)C)Cc3cnc(Nc4ccc(N5CCN(C)CC5)cc4OC)nc32)C1								2490 (≈ 4660 µM)	3.06	0.864	
C=CC(=O)N1CC[C@@H](N2C(=O)N(Cc3ccccc3)Cc3cnc(Nc4ccc(N5CCN(C)CC5)cc4OC)nc32)C1								199 (≈ 341 µM)	1.55	0.107	
C=CC(=O)N1CC[C@H](N2C(=O)N(c3ccccc3)Cc3cnc(Nc4cccc(N5CCN(C)CC5)c4)nc32)C1	20	565	113	760	746	291	1820	714 (≈ 1330 µM)	0.523	0.0979	
C=CC(=O)N1CCC(N2C(=O)N(Cc3ccccc3)Cc3cnc(Nc4ccc(N5CCN(C)CC5)cc4OC)nc32)CC1								9.3 (≈ 15.6 µM)	0.546	0.144	
C=CC(=O)NCCN1C(=O)N(Cc2ccccc2)Cc2cnc(Nc3ccc(N4CCN(C)CC4)cc3OC)nc21								96.7 (≈ 174 µM)	> 10	> 1	
C=CC(=O)NC1CCC(N2C(=O)N(Cc3ccccc3)Cc3cnc(Nc4ccc(N5CCN(C)CC5)cc4OC)nc32)CC1 (centres undefined)								18.8 (≈ 30.8 µM)	2.68	0.708	
C=CC(=O)N1CC[C@H](N2C(=O)N(C)Cc3cnc(Nc4ccc(N5CCN(C)CC5)cc4OC)nc32)C1								1250 (≈ 2470 µM)	1.48	0.525	
C=CC(=O)Nc1cccc(N2C(=O)N(Cc3ccccc3)Cc3cnc(Nc4ccc(N5CCN(C)CC5)cc4OC)nc32)c1.CS(=O)(=O)O			53.3		1570		4370				4
C=CC(=O)N1CC[C@H](N2C(=O)N(C3CCCC3)Cc3cnc(Nc4ccc(N5CCN(C)CC5)cc4OC)nc32)C1								250 (≈ 446 µM)	0.679	0.0587	
C=CC(=O)N1CC[C@H](N2C(=O)N(C3CCCCC3)Cc3cnc(Nc4ccc(N5CCN(C)CC5)cc4OC)nc32)C1								763 (≈ 1330 µM)	0.654	0.0429	
C=CC(=O)N1CCC[C@@H](N2C(=O)N(Cc3ccccc3)Cc3cnc(Nc4ccc(N5CCN(C)CC5)cc4OC)nc32)C1								142 (≈ 237 µM)	0.437	0.0403	

The remaining lines, values ahead:

bioavailability [1] [%]	CL/F [2] [mL/min/kg]	clearance [3] [mL/min/kg]	AUC(0-inf) [4] [ng·h/mL]	AUC(0-inf) [5] [ng·h/mL]	Cmax [6] [ng/mL]	Cmax [7] [ng/mL]	solubility thermodynamic at 24 h [8] [µg/mL]	IC50 (NCI-H1975) [µM]	IC50 [9] [µM]	Therm solubility ([8]; buffer, pH 6.8, 24 h) [µg/mL]	Compound
44	200	86.7	2120	962	613	1790	1540 (≈ 2700 µM)	0.111	0.0152		C=CC(=O)N1CC[C@H](N2C(=O)N(c3ccccc3)Cc3cnc(Nc4ccc(N5CCN(C)CC5)cc4OC)nc32)C1
24	1040	240	418	359	102	784	107 (≈ 184 µM)	0.279	0.0088		C=CC(=O)N1CC[C@H](N2C(=O)N(Cc3ccccc3)Cc3cnc(Nc4ccc(N5CCN(C)CC5)cc4OC)nc32)C1
							214 (≈ 374 µM)	0.089	0.0356		C=CC(=O)N1CC[C@H](N2C(=O)N(c3ccccc3)Cc3cnc(Nc4ccc(N5CCN(C)CC5)c(Cl)c4)nc32)C1
	335		1300		359		310 (≈ 577 µM)	0.311	0.0162		C=CC(=O)N1CC[C@H](N2C(=O)N(c3ccccc3)Cc3cnc(Nc4ccc(C5CCN(C)CC5)cc4)nc32)C1
54	203	96.7	2310	857	783	1520	976 (≈ 1810 µM)	0.249	0.0291		C=CC(=O)N1CC[C@H](N2C(=O)N(c3ccccc3)Cc3cnc(Nc4ccc(N5CCN(C)CC5)cc4)nc32)C1
							60.9 (≈ 100 µM)	0.196	0.0555		C=CC(=O)N1CC[C@H](N2C(=O)N(c3ccccc3)Cc3cnc(Nc4ccc(N5CCN(C)CC5)c(C(F)(F)F)c4)nc32)C1
20	467	91.7	948	949	420	3410	256 (≈ 450 µM)	0.065	0.0072		C=CC(=O)N1CC[C@H](N2C(=O)N(c3ccccc3)Cc3cnc(Nc4ccc(N5CCN(C)CC5)c(OC)c4)nc32)C1
